ChEMBL document CHEMBL1151735, “Further studies with the 2-amino-1,3-thiazol-4(5H)-one class of 11beta-hydroxysteroid dehydrogenase type 1 inhibitors: reducing pregnane X receptor activity and exploring activity in a monkey pharmacodynamic model” (J Med Chem, 2008)

Legend:
[1] = molecular target: T1, 11-beta-hydroxysteroid dehydrogenase 1 (Homo sapiens, UniProt P28845); assay: Inhibition of human 11beta-HSD1 expressed in CHO cells assessed as conversion of cortisone to cortisol by ELISA; assay type: cell-based
T1 sequence (P28845 whole entry): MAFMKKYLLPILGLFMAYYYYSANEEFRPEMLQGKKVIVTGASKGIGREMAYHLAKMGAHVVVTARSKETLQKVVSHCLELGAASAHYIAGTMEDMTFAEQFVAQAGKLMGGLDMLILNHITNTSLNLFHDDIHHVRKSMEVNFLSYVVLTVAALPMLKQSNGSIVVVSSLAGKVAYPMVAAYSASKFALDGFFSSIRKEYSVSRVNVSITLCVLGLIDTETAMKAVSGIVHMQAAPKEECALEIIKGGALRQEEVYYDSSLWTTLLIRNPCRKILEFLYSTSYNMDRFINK

[2] = molecular target: T1, 11-beta-hydroxysteroid dehydrogenase 1; assay: Inhibition of human recombinant 11beta-HSD1 expressed in Escherichia coli using [3H]cortisone by scintillation proximity assay
[3] = molecular target: T2, 11-beta-hydroxysteroid dehydrogenase type 2 (Homo sapiens, UniProt P80365); assay: Inhibition of human 11beta-HSD2 expressed in CHO cells using [3H]cortisol by scintillation proximity assay; assay type: cell-based
T2 sequence (P80365 whole entry): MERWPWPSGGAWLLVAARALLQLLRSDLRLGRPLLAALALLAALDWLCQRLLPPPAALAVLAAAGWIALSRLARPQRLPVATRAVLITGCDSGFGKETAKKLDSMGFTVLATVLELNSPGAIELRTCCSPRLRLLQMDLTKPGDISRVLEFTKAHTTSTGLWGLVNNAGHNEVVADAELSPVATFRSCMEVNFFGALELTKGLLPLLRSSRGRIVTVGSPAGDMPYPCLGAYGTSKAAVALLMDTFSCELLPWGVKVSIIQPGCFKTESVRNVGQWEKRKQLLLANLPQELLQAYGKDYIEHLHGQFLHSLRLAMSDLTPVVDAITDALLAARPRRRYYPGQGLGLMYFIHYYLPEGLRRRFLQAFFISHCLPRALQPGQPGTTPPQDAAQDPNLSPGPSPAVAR
Summary of the method: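 Human 11β-HSD2 from CHO cells with [3H]cortisol 3 nM and NAD+ 300 µM, in 0.1 M sodium phosphate pH 7.6. 1 h at room temperature, then stopped with 18β-glycyrrhetinic acid. Anticortisol antibody and antimouse SPA beads added for 30 min; radiometric read-out.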

[4] = molecular target: T3, Nuclear receptor subfamily 1 group I member 2 (Homo sapiens, UniProt O75469); assay: Transactivation of human PXR transfected in HEK cells at 20 uM by luciferase reporter gene assay relative to 12.5 uM rifampin; assay type: cell-based; details: hek293, 20 µM
T3 sequence (O75469 whole entry): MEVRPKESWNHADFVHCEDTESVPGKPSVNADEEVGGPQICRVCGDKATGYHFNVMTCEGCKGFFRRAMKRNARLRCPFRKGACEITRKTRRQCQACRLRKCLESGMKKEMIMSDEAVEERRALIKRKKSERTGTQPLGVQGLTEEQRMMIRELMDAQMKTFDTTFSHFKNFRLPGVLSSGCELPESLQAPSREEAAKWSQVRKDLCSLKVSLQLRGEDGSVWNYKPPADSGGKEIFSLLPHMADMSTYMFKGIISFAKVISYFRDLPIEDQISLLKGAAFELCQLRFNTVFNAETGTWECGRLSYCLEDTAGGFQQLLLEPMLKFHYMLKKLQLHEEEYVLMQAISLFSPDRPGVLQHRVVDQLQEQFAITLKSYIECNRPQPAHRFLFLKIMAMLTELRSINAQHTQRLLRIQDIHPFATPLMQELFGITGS
Summary of the method: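 HEK cells transfected with human PXR fused to a firefly luciferase reporter. Luciferase activity is expressed as percent of the 12.5 µM rifampin response. Run in triplicate; SEM reported.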

Row | SMILES | IC50 [1] | Ki [2] | IC50 [3] | Activity [4]
1 | CC(C(=O)N[C@H]1C2CC3CC1C[C@](O)(C3)C2)N1CCN(c2ccc(C(F)(F)F)cn2)CC1 (some centres not stated) | 5 nM | – | – | –
2 | C[C@H](NC1=NC(=O)[C@@](C)(C(C)(C)O)S1)c1ccc(F)cc1 | 300 nM | 210 nM | – | –
3 | C[C@H](NC1=NC(=O)C(C)(C2(O)CCC2)S1)c1ccc(F)cc1 (some centres not stated) | 32 nM | 49 nM | > 10000 nM | 26%
4 | C[C@H](NC1=NC(=O)C(C)(CC(C)(C)O)S1)c1ccc(F)cc1 (some centres not stated) | – | – | – | 28%
5 | C[C@H](NC1=NC(=O)C(C)(C(C)(C)O)S1)c1ccccc1F (some centres not stated) | 70 nM | 34 nM | > 10000 nM | 19%
